Experimental findings from ChEMBL document CHEMBL1141957, “Screening of electrophilic compounds yields an aziridinyl peptide as new active-site directed SARS-CoV main protease inhibitor” (Bioorg Med Chem Lett, 2005) are described below.

A value given as a limit tells only on which side of the number the result lay.

For the first experiment, the target named is Procathepsin L (Homo sapiens, UniProt P07711). Kind of experiment: Inhibitory activity against cathepsin L.
Procathepsin L, sequence (P07711 whole entry): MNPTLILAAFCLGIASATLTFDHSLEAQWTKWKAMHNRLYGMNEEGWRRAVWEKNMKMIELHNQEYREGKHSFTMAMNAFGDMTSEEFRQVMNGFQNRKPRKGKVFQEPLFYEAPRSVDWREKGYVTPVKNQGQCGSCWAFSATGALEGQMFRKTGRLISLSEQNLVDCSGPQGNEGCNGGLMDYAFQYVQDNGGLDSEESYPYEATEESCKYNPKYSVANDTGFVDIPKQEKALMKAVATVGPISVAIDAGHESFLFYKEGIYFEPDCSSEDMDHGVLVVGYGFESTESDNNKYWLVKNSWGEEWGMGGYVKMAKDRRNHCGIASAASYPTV
Compound `CCOC(=O)[C@H]1[C@H](C(=O)OCC)N1C(=O)[C@@H](NC(=O)OC(C)(C)C)C(C(C)C)N1CCC1` (stereo partly specified) displayed a Ki of 4.8 µM.
Take `CC(C)(C)OC(=O)N[C@H](C(=O)N1[C@H](C(=O)OCc2ccccc2)[C@H]1C(=O)OCc1ccccc1)N1CCCCC1`: the Ki was 6.4 µM. The Ki values of the last two compounds are within 1.5-fold of each other.

A further experiment addresses Replicase polyprotein 1a (Severe acute respiratory syndrome-related coronavirus) (UniProt P0C6U8). Kind of experiment: Inhibition of Mpro in SARS-CoV at 100uM.
Compound `CCOC(=O)[C@H]1N[C@H]1C(=O)OCC` came in with an inhibition of less than 10%.
Same read-out and setting: with `COC(=O)[C@H]1N[C@H]1C(=O)OC` the figure was less than 10%.
Same read-out and setting: next, `COC(=O)C1(C(=O)OC)NC1C` (stereo unspecified): less than 10%; `C[C@H]1O[C@H]1C(=O)O`: less than 10%; `COC(=O)C1(C(=O)OC)C(C)N1C(=O)OC(C)(C)C` (stereo unspecified): less than 10%.
The same measure, in the same setting: next, `C[C@H]1O[C@H]1C(=O)N[C@H](Cc1ccccc1)C(=O)OCc1ccccc1`: less than 10%; `CC(C)C[C@@H]1O[C@@H]1[C@H](Cc1ccccc1)NC(=O)OC(C)(C)C`: less than 10%; `COC(=O)C1C(c2ccccc2)N1Cc1ccccc1` (stereo unspecified): less than 10%.
`COC(=O)CN1CC1C(=O)N[C@@H](Cc1ccccc1)C(=O)OC` (stereo partly specified) registered an inhibition of less than 10%.
Still for that read-out and setting: with `CCOC(=O)N1C(C)C1(C(=O)OC)C(=O)OC` (stereo unspecified) the figure was less than 10%; with `COC(=O)[C@H]1O[C@H]1C(=O)OC`, less than 10%.
The same measure, in the same setting: with `CCOC(=O)[C@H]1N[C@@H]1C(=O)N[C@H](C(=O)OCc1ccccc1)[C@@H](C)CC` the figure was less than 10%.
`C[C@@H]1O[C@@H]1C(=O)N[C@H](Cc1ccccc1)C(=O)OCc1ccccc1`: the inhibition was less than 10%.
Same read-out and setting: with `C[C@H]1O[C@H]1C(=O)N[C@@H](Cc1ccccc1)C(=O)O` the figure was less than 10%; with `C[C@@H]1O[C@@H]1C(=O)N[C@H](Cc1ccccc1)C(=O)O`, less than 10%.
`CCOC(=O)C1C(C)N1Cc1ccccc1` (stereo unspecified): the inhibition was less than 10%.

The next experiment has the same target. The experiment in a line: Inhibition of Mpro in SARS-CoV at 100 uM in HPLC assay.
Compound `CCOC(=O)[C@H]1N[C@@H]1C(=O)NCC(=O)NCC(=O)OCc1ccccc1` had an inhibition of 75%.

For another experiment the target is unchanged. Kind of experiment: Inhibition of Mpro in SARS-CoV at 100 uM in FRET-based assay. A digest of the protocol: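 Fluorimetric read-out: SARS-CoV Mpro cleavage of a FRET-pair-labeled peptide substrate. Percent inhibition reported as the mean of at least 2 independent assays.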
Regarding `COC(=O)C1CN1[C@H](C(=O)OCc1ccccc1)C(C)C` (stereo partly specified), the inhibition came out at 20%.
On the same count and under the same terms, with `COC(=O)C1CN1[C@@H](CC(=O)OCc1ccccc1)C(=O)OCc1ccccc1` (stereo partly specified) the figure was 28%.
With `COC(=O)C1CN1[C@@H](C)C(=O)OC` (stereo partly specified), the inhibition amounted to 39%.
As for `COC(=O)C1CN1[C@@H](CC(C)C)C(=O)OCc1ccccc1` (stereo partly specified), the inhibition was determined as 34%.
Same read-out and setting: next, `C[C@H]1[C@@H](C(=O)N[C@@H](Cc2ccccc2)C(=O)OCc2ccccc2)N1Cc1ccccc1` (stereo partly specified): 24%.
The same measure, in the same setting: next, `CC1C(C(=O)N[C@@H](Cc2ccccc2)C(=O)OCc2ccccc2)N1Cc1ccccc1` (stereo partly specified): 34%; `CCOC(=O)[C@H]1[C@H](C(=O)OCC)N1C(=O)[C@@H]1CCCN1C(=O)[C@H](CC(C)C)NC(=O)OC(C)(C)C`: 16%.
Still for that read-out and setting: with `COC(=O)C1CN1[C@@H](CCSC)C(=O)OC` (stereo partly specified) the figure was 28%.
Compound `CC(C)[C@H](NC(=O)C1C(c2ccccc2)N1Cc1ccccc1)C(=O)OCc1ccccc1` (stereo partly specified) showed an inhibition of 22%.
As for `C[C@H]1O[C@H]1C(=O)N[C@@H](Cc1ccccc1)C(=O)OCc1ccccc1`, the inhibition was 15%.
On the same count and under the same terms, next, `CC[C@H](C)[C@@H](C(=O)OCc1ccccc1)N1CC1C(=O)OC` (stereo partly specified): 30%; `CCOC(=O)[C@H]1N[C@@H]1C(=O)NCC(=O)NCC(=O)OCc1ccccc1`: 54%.
As to `C[C@@H]1O[C@@H]1C(=O)N[C@@H](Cc1ccccc1)C(=O)OCc1ccccc1`, the inhibition was 28%.
The same measure, in the same setting: next, `COC(=O)CN1CC1C(=O)OC` (stereo unspecified): 30%; `CC(C)[C@H](NC(=O)[C@@H]1O[C@@H]1C)C(=O)OCc1ccccc1`: 10%; `O=C(N[C@@H](Cc1ccccc1)C(=O)OCc1ccccc1)C1C(c2ccccc2)N1Cc1ccccc1` (stereo partly specified): 30%.
The compound `COC(=O)C1CN1[C@H](C(=O)OC)C(C)C` (stereo partly specified) returned an inhibition of 30%.
The compound `CCOC(=O)[C@H]1[C@H](C(=O)OCC)N1C(=O)[C@@H](NC(=O)OC(C)(C)C)C(C(C)C)N1CCC1` (stereo partly specified) gave an inhibition of 16%.
The same measure, in the same setting: next, `COC(=O)C1CN1CCCC[C@H](NC(=O)OCc1ccccc1)C(=O)OC` (stereo partly specified): 48%; `COC(=O)C1CN1CC(=O)OCc1ccccc1` (stereo unspecified): 26%; `CC(C)(C)OC(=O)N[C@H](C(=O)N1[C@H](C(=O)OCc2ccccc2)[C@H]1C(=O)OCc1ccccc1)N1CCCCC1`: 29%.
The same measure, in the same setting: next, `CCOC(=O)C1OC1C(=O)N[C@@H](Cc1ccccc1)C(=O)OCc1ccccc1` (stereo partly specified): 22%.

Broadly, the Ki is a dissociation constant, usually derived from enzyme kinetics or from competition with a known ligand. Low readings indicate a stronger hold on the target, high ones a looser hold on the target. Usually inhibition stands for the change of the read-out against control, counted positive when it falls. A lower inhibition goes with a response near the control.
